pKi: −log10 of the molar value.
Legend:
[1] = target: T1, Neuronal acetylcholine receptor subunit alpha-7 (Homo sapiens, UniProt P36544); experiment: Binding affinity to alpha7 nAChR (unknown origin)
In short: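 Radioligand competition on homogenates of SH-SY5Y cells transfected with human α7 nAChR. [³H]methyllycaconitine at about 0.3 nM working concentration, test ligand in serial dilution 10 pM–10 µM. Buffer 50 mM Tris–HCl pH 7.4 with 120 mM NaCl, 5 mM KCl, 2.5 mM MgCl₂, 1 mM CaCl₂. Nonspecific binding defined with 300 µM (−)-nicotine tartrate. Incubated 240 min at room temperature, then filtered on PEI-soaked GF/B and counted by scintillation. Run in triplicate; IC50 by non-linear regression, Ki by Cheng–Prusoff.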

Brain [2] = experiment: Biodistribution in CD1 mouse brain measured at 60 mins by autoradiographic analysis; format: ADME, organism-based; settings: in vivo, 1 h
[3] = target: Neuronal acetylcholine receptor subunit alpha-7 (Rattus norvegicus, UniProt Q05941); experiment: Displacement of [3H]A-585539 from rat brain alpha7 nAChR by scintillation counting analysis
Chain of Neuronal acetylcholine receptor subunit alpha-7 (Rattus norvegicus, UniProt Q05941) (Q05941 whole entry): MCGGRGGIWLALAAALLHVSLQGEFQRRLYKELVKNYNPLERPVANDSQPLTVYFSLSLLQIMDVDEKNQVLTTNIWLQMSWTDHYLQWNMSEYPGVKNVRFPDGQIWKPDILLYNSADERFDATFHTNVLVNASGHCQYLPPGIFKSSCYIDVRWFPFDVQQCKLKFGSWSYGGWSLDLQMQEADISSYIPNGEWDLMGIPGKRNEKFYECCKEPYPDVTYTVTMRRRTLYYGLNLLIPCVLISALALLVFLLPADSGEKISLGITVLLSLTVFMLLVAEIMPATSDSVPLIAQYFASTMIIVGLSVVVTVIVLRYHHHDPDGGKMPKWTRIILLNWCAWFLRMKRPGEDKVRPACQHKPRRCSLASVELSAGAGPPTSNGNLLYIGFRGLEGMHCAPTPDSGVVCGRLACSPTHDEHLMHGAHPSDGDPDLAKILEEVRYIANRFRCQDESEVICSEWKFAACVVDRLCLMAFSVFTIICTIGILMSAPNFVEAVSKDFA

Femur = experiment: Biodistribution in CD1 mouse femur at 200 to 300 kBq, iv measured at 60 mins by gamma counting analysis in presence of NS6740; format: ADME, organism-based; settings: in vivo, 1 h
In short: (§1)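 Blocking study in female CD-1 mice, n = 7 per blocker, with a matching control group. SSR180711 or NS6740 given at 10 mg kg⁻¹ ip in 0.9% saline 10 min before iv radiotracer (200–300 kBq). Organs taken at 60 min p.i., weighed and gamma-counted; uptake as % ID per g wet weight. Compared with control by two-tailed independent Student's t test.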

Muscle tissue = experiment: Biodistribution in CD1 mouse muscle at 200 to 300 kBq, iv measured at 60 mins by gamma counting analysis in presence of NS6740; format: ADME, organism-based; settings: in vivo, 1 h
In short: (§2)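 Blocking design in female CD-1 mice, n = 7 per group. The blocker was given at 10 mg kg^-1 i.p. in 0.9% saline 10 min before i.v. 200–300 kBq [18F]radiotracer. Mice were killed at 60 min p.i. and organs weighed and gamma-counted as % ID per g wet weight. Blocked groups were compared with controls by two-tailed independent Student's t test.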

Zone of skin = experiment: Biodistribution in CD1 mouse skin at 200 to 300 kBq, iv measured at 60 mins by gamma counting analysis in presence of NS6740; format: ADME, organism-based; settings: in vivo, 1 h; in short: as §2
Mus musculus [4] = experiment: Biodistribution in CD1 mouse adrenal at 200 to 300 kBq, iv measured at 60 mins by gamma counting analysis in presence of NS6740; format: ADME, organism-based, Adrenal gland; settings: in vivo, 1 h; in short: as §1
Pancreas = experiment: Biodistribution in CD1 mouse pancreas at 200 to 300 kBq, iv measured at 60 mins by gamma counting analysis in presence of NS6740; format: ADME, organism-based; settings: in vivo, 1 h; in short: as §2
Mus musculus [5] = experiment: Biodistribution in CD1 mouse thymus at 200 to 300 kBq, iv measured at 60 mins by gamma counting analysis in presence of NS6740; format: ADME, organism-based; settings: in vivo, 1 h
In short: (§3)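 Female CD-1 mice given 200–300 kBq tracer intravenously. Animals anaesthetised for blood and urine sampling, then killed by cervical dislocation at 5, 15, 30 or 60 min (n = 3 per time; n = 7 at 60 min). Organs removed and weighed, activity gamma-counted, expressed as % injected dose per g wet weight. Blocking arm: 10 mg/kg i.p. in 0.9% saline, 10 min before tracer; two-tailed unpaired t test versus control.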

Spleen = experiment: Biodistribution in CD1 mouse spleen at 200 to 300 kBq, iv measured at 60 mins by gamma counting analysis in presence of NS6740; format: ADME, organism-based; settings: in vivo, 1 h; in short: as §2
Urinary bladder = experiment: Biodistribution in CD1 mouse bladder at 200 to 300 kBq, iv measured at 60 mins by gamma counting analysis in presence of NS6740; format: ADME, organism-based; settings: in vivo, 1 h; in short: as §1
[6] = Biodistribution in CD1 mouse urine at 200 to 300 kBq, iv measured at 60 mins by gamma counting analysis in presence of NS6740; format: ADME, organism-based; settings: in vivo, 1 h; in short: as §3
Kidney = experiment: Biodistribution in CD1 mouse kidney at 200 to 300 kBq, iv measured at 60 mins by gamma counting analysis in presence of NS6740; format: ADME, organism-based; settings: in vivo, 1 h; in short: as §1
Liver = experiment: Biodistribution in CD1 mouse liver at 200 to 300 kBq, iv measured at 60 mins by gamma counting analysis in presence of NS6740; format: ADME, organism-based; settings: in vivo, 1 h; in short: as §2
Mus musculus [7] = experiment: Biodistribution in CD1 mouse large intestine at 200 to 300 kBq, iv measured at 60 mins by gamma counting analysis in presence of NS6740; format: ADME, organism-based; settings: in vivo, 1 h; in short: as §1
Stomach = experiment: Biodistribution in CD1 mouse stomach at 200 to 300 kBq, iv measured at 60 mins by gamma counting analysis in presence of NS6740; format: ADME, organism-based; settings: in vivo, 1 h; in short: as §2
Mus musculus [8] = experiment: Biodistribution in CD1 mouse small intestine at 200 to 300 kBq, iv measured at 60 mins by gamma counting analysis in presence of NS6740; format: ADME, organism-based; settings: in vivo, 1 h; in short: as §2
Lung = experiment: Biodistribution in CD1 mouse lung at 200 to 300 kBq, iv measured at 60 mins by gamma counting analysis in presence of NS6740; format: ADME, organism-based; settings: in vivo, 1 h; in short: as §2
Brain [9] = experiment: Biodistribution in CD1 mouse brain at 200 to 300 kBq, iv measured at 60 mins by gamma counting analysis in presence of NS6740; format: ADME, organism-based; settings: in vivo, 1 h; in short: as §1
Heart = experiment: Biodistribution in CD1 mouse heart at 200 to 300 kBq, iv measured at 60 mins by gamma counting analysis in presence of NS6740; format: ADME, organism-based; settings: in vivo, 1 h; in short: as §1
Blood = experiment: Biodistribution in CD1 mouse blood at 200 to 300 kBq, iv measured at 60 mins by gamma counting analysis in presence of NS6740; format: ADME, organism-based; settings: in vivo, 1 h; in short: as §1
[10] = Cyclohexane-PBS distribution coefficient, log D of the compound at pH 7.2 after 30 mins by shake-flask method; format: physicochemical; settings: pH 7.2, 0.5 h
[11] = n-Octanol-PBS distribution coefficient, log D of the compound at pH 7.2 after 30 mins by shake-flask method; format: physicochemical
[12] = Stability of the compound in Tris-HCl buffer assessed as compound remaining at pH 6.7 measured up to 2 hrs by radio-TLC analysis; format: physicochemical; settings: read-out: Stability
In short: (§4)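 Tracer formulated in isotonic saline, then diluted 1:20 into 50 mM Tris–HCl (pH 6.7) or PBS (pH 7.2). Stirred at 40 °C for up to 2 h, sampled at 5, 10, 30, 60, 90 and 120 min, and analysed by radio-TLC for intact tracer.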

[13] = Stability of the compound in PBS buffer assessed as compound remaining at pH 7.2 measured up to 2 hrs by radio-TLC analysis; format: physicochemical; settings: read-out: Stability; in short: as §4
[14] = Stability of the compound in Tris-HCl buffer assessed as compound remaining at pH 6.7 measured at 5 mins by radio-TLC analysis; format: physicochemical; settings: read-out: Stability; in short: as §4
[15] = Stability of the compound in PBS buffer assessed as compound remaining at pH 7.2 measured at 5 mins by radio-TLC analysis; format: physicochemical; settings: read-out: Stability; in short: as §4
[16] = Ratio of drug level in brain to plasma in CD1 mouse at 200 to 300 kBq, iv measured at 15 mins; format: ADME, organism-based; settings: read-out: BPR
In short: (§5)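 Female CD-1 mice injected intravenously with 200–300 kBq tracer. Animals killed at 5, 15, 30 and 60 min (n = 3; n = 7 at 60 min). Brain and plasma activity gamma-counted as % ID/g wet weight, and the brain-to-plasma ratio taken from these values.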

[17] = Ratio of drug level in brain to plasma in CD1 mouse at 200 to 300 kBq, iv measured at 60 mins; format: ADME, organism-based; settings: read-out: BPR; in short: as §5
[18] = Ratio of drug level in brain to plasma in CD1 mouse at 200 to 300 kBq, iv measured at 30 mins; format: ADME, organism-based; settings: read-out: BPR; in short: as §5
[19] = Ratio of drug level in brain to plasma in CD1 mouse at 200 to 300 kBq, iv measured at 5 mins; format: ADME, organism-based; settings: read-out: BPR; in short: as §5
Homo sapiens [20] = species: Homo sapiens; experiment: Selectivity ratio of Ki for human alpha4beta2 nAChR to Ki for human alpha7 nAChR
Homo sapiens [21] = species: Homo sapiens; experiment: Selectivity ratio of Ki for human alpha3beta4 nAChR to Ki for human alpha7 nAChR
[22] = target: Neuronal acetylcholine receptor; alpha4/beta2 (Homo sapiens, UniProt P17787+P43681); experiment: Displacement of (+/-)[3H]-epibatidine from human alpha4beta2 nAChR transfected in HEK293 cells after 90 mins by liquid scintillation counting analysis; format: cell-based
Chain of Neuronal acetylcholine receptor; alpha4/beta2 (P17787 whole entry): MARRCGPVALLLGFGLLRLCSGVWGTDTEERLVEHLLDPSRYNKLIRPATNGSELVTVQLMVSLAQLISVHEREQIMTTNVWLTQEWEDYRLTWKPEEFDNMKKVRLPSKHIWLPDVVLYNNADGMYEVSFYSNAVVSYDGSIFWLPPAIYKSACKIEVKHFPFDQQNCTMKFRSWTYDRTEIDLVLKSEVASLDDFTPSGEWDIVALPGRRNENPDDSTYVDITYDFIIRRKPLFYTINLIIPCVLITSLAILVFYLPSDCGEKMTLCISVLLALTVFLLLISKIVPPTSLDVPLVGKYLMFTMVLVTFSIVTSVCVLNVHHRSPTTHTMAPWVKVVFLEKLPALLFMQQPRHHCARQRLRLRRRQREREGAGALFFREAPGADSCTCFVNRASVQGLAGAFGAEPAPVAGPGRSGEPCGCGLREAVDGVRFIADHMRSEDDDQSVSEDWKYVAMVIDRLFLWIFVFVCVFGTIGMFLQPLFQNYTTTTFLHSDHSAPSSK
Chain of Neuronal acetylcholine receptor; alpha4/beta2 (P43681 whole entry): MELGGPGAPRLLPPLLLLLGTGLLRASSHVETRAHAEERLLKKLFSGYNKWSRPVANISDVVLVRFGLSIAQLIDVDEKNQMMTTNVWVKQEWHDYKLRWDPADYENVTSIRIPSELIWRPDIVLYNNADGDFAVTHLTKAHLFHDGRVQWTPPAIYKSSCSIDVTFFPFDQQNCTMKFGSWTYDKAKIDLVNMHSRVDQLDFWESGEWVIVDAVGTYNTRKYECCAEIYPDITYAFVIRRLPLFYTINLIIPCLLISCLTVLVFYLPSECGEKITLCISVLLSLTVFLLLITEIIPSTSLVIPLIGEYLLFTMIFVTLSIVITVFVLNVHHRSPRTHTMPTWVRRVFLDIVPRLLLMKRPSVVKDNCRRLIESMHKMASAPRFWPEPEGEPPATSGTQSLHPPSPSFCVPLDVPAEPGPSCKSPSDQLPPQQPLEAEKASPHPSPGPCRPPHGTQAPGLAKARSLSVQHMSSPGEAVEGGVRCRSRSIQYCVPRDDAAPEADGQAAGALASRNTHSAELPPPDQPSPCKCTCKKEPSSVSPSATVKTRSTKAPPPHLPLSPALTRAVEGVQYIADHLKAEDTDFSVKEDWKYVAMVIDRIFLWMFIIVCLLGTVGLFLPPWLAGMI
In short: (§6)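 Homogenates of HEK293 cells transfected with human α4β2 or α3β4 nAChR, with about 0.5 nM (±)-[3H]epibatidine and compound 10 pM–10 µM. Buffer: 50 mM Tris–HCl pH 7.4 with NaCl, KCl, MgCl2 and CaCl2. Incubated 90 min at room temperature; nonspecific binding defined with 300 µM (−)-nicotine tartrate. Filtered onto PEI-soaked GF/B, scintillation counted, triplicates; IC50 by nonlinear regression, Ki by Cheng–Prusoff.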

[23] = target: Neuronal acetylcholine receptor; alpha3/beta4 (Homo sapiens, UniProt P30926+P32297); experiment: Displacement of (+/-)[3H]-epibatidine from human alpha3beta4 nAChR transfected in HEK293 cells after 90 mins by liquid scintillation counting analysis; format: cell-based; in short: as §6
Chain of Neuronal acetylcholine receptor; alpha3/beta4 (P30926 whole entry): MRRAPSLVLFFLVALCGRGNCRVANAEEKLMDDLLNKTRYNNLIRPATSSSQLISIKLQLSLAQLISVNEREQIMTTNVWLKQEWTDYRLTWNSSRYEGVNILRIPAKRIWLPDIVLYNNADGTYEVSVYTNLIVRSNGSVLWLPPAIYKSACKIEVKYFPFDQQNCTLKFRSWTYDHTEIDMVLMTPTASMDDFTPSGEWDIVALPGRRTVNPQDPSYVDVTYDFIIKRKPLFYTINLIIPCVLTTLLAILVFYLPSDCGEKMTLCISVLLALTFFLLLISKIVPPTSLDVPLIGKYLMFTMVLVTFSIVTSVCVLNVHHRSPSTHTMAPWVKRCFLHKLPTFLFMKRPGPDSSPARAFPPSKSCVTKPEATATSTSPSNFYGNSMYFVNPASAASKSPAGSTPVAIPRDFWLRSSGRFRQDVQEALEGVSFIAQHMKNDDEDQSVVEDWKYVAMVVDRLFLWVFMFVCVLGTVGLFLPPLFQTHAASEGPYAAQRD
Chain of Neuronal acetylcholine receptor; alpha3/beta4 (P32297 whole entry): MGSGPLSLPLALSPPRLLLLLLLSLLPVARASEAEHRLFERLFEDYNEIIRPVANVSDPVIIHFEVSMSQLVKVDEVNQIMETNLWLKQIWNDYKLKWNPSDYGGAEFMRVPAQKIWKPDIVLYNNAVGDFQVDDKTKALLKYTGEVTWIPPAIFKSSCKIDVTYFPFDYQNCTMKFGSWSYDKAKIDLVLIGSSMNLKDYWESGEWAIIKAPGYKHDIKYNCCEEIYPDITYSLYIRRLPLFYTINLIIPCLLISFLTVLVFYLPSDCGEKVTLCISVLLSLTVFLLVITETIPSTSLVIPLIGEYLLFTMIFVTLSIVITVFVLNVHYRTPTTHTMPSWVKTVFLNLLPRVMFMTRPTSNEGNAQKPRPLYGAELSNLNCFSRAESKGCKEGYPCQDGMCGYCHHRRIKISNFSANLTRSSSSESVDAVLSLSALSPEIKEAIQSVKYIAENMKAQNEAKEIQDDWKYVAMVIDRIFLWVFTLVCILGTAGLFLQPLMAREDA

[24] = target: T1, Neuronal acetylcholine receptor subunit alpha-7; experiment: Displacement of [3H]-methyllycaconitine from human alpha7 nAChR transfected in human SH-SY5Y cells after 240 mins by liquid scintillation counting analysis; format: cell-based
In short: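 Homogenates of SH-SY5Y cells transfected with human α7 nAChR, with about 0.3 nM [3H]methyllycaconitine and compound 10 pM–10 µM in Tris–HCl pH 7.4 saline buffer. Incubated 240 min at room temperature; nonspecific binding defined with 300 µM (−)-nicotine tartrate. Filtered onto PEI-soaked GF/B, washed with ice-cold Tris, scintillation counted, triplicates; Ki via Cheng–Prusoff.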

T1 sequence (P36544 whole entry): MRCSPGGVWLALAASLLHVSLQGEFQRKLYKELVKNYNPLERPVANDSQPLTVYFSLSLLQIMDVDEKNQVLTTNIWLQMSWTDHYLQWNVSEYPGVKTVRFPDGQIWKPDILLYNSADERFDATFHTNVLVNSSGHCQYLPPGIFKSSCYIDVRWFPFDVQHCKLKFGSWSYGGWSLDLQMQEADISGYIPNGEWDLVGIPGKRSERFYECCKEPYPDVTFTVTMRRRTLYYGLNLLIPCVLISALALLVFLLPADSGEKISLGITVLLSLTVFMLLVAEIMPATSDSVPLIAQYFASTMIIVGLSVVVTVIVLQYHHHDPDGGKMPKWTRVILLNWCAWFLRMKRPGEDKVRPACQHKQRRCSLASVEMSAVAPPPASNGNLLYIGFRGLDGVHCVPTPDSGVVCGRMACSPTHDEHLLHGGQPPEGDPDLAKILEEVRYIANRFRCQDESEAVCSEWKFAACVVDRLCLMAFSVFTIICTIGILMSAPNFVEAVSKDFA

Fc1ccc(-c2nnc(N3CCN4CCC3CC4)o2)cc1
pKi [1]: 7.94

[18F]c1ccc(-c2nnc(N3CCN4CCC3CC4)o2)cc1
Drug uptake (Brain [2]): 1.73 % ID/g

O=C(c1ccc(-c2cccc(C(F)(F)F)c2)o1)N1CCN2CCC1CC2
pKi [3]: 8.96 | Drug uptake (Femur): 1.49 % ID/g | Drug uptake (Muscle tissue): 1.05 % ID/g | Drug uptake (Zone of skin): 1.7 % ID/g | Drug uptake (Mus musculus [4]): 2.51 % ID/g | Drug uptake (Pancreas): 3.04 % ID/g | Drug uptake (Mus musculus [5]): 2.25 % ID/g | Drug uptake (Spleen): 6.57 % ID/g | Drug uptake (Urinary bladder): 1.45 % ID/g | Drug uptake [6]: 218 % ID/g | Drug uptake (Kidney): 11.7 % ID/g | Drug uptake (Liver): 6.67 % ID/g | Drug uptake (Mus musculus [7]): 5.11 % ID/g | Drug uptake (Stomach): 9.71 % ID/g | Drug uptake (Mus musculus [8]): 15.3 % ID/g | Drug uptake (Lung): 4.56 % ID/g | Drug uptake (Brain [9]): 0.14 % ID/g | Drug uptake (Heart): 1.77 % ID/g | Drug uptake (Blood): 0.75 % ID/g

[18F]CCn1ccc2ccc(-c3nnc(N4CCN5CCC4CC5)o3)cc21
logD [10]: -2.05 | logD at 0.5 h [11]: 1.11 | remaining at 2 h [12]: ≥ 97% | remaining at 2 h [13]: ≥ 97% | remaining at 5 min [14]: 98% | remaining at 5 min [15]: 98% | Kp at 0.25 h [16]: 0.18 | Kp at 1 h [17]: 0.26 | Kp at 0.5 h [18]: 0.19 | Kp at 5 min [19]: 0.11

FCCn1ccc2ccc(-c3nnc(N4CCN5CCC4CC5)o3)cc21
Ratio Ki (Homo sapiens [20]): > 400 | Ratio Ki (Homo sapiens [21]): 40.8 | pKi [22]: < 6.00 | pKi [23]: 6.99 | pKi [24]: 8.60

— ChEMBL document CHEMBL2380270, “Radiosynthesis and first evaluation in mice of [(18)F]NS14490 for molecular imaging of α7 nicotinic acetylcholine receptors” (Bioorg Med Chem, 2013)
